NSD2 inh: inhibitors of human histone methyltransferase NSD2; 0.54% of 310,000 active; inhibition, % at 12.5 µM; O96028; NSD2 peptide methylation, AlphaScreen, 120 min; in the data active = inhibition above about 50%
MBD2 DNA inh: MBD2-methylated oligo binding inhibition. 0.31% of 370,000 active. TR-FRET, MBD2 binding to methylated oligonucleotide. inhibition, % at 4.4 µM. AID 686964. Q9UBB5; in the data active = inhibition above about 13%
Target sequence (Q9UBB5 whole entry, looked up): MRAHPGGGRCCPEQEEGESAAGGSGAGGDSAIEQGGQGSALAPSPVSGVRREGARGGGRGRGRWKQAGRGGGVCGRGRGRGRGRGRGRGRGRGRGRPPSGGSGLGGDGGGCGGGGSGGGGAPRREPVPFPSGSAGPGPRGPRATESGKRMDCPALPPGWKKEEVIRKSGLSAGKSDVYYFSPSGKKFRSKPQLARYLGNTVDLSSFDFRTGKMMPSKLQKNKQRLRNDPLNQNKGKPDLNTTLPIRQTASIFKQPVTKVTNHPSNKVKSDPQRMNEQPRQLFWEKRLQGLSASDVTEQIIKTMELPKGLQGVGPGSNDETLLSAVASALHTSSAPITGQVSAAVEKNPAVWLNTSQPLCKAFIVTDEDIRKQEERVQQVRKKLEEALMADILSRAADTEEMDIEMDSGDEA
UHRF1 binding: human UHRF1 methylated DNA binding inhibitors | Q96T88 | UHRF1 binding to methylated oligo, TR-FRET | inhibition, % at 4.4 µM | 0.75% of 370,000 active | AID 687016; in the data active = inhibition above about 21%;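 also: UHRF1 SRA domain binding a hemimethylated CpG hairpin DNA probe; 0% = median of test compound wells and 100% = reference inhibitor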
TDP2 inh: blocks human TDP2 phosphodiesterase activity; inhibition, % at 12.8 µM; AID 720702; 0.34% of 370,000 active; recombinant TDP2, T5PNP hydrolysis, p-nitrophenol absorbance 415 nm;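 active = inhibition above the mean of all tested compounds plus 3 SD, set per campaign, cut at about 25% in these data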;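 also: 0% = DMSO with enzyme and 100% = buffer with substrate but no TDP2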
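System – recombinant human TDP2 · Amount – 120 nM TDP2 per well · Buffer or medium – Mg2+-containing Tris-HCl buffer, pH 7.5 · Reagent – T5PNP substrate, 5 mM · Dosing – 12.8 µM single point, 1% DMSO · Incubation – 2 h at 37 °C · Measured by – epi absorbance · Read-out basis – percent inhibition · Benchmarks – high control without enzyme, low control DMSO plus TDP2 · Repeats – singlicate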
LEDGF integ inh: blocks HIV-1 LEDGF/p75-dependent DNA integration; TR-FRET IN-LEDGF/p75 DNA integration, Eu/Cy5; inhibition, % at 3.7 µM; 0.64% of 370,000 active;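 active = inhibition above the screen-wide mean plus 3 SD, cut at about 13% in these data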;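 also: signal is the Cy5 over europium emission ratio at 671 and 618 nm; 0% = plate median of compound wells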
Casp6 inh: caspase-6 (human) enzyme inhibition. inhibition, % at 12.5 µM. AID 686996. P55212. 0.53% of 350,000 active. purified caspase-6, Z-VEID-R110 cleavage fluorescence;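 active = mean inhibition across replicates at least about 35%, with every replicate also reaching that limit, limit read from the data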;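 also: 0% = median of neutral control wells and 100% = no fluorescence left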
IN multimer act: activates HIV-1 integrase multimerization in LEDGF counter-screen | shares compounds with LEDGF integ inh | TR-FRET HIV-1 integrase multimerization, biochemical | activation, % at 7.7 µM | 17% of 2,000 active | AID 1053131; in the data active = activation above about 8.9%
TR-FRET interf: optically interferes with TR-FRET readout in LEDGF counter-screen. inhibition, % at 7.7 µM. AID 1053135. 2,000 tested, under 10 active. TR-FRET optical interference counterscreen, HIV-1 IN multimerization. shares compounds with LEDGF integ inh;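 active = inhibition above the mean over all tested compounds plus 3 SD, which no compound reached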;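 also: 0% = integrase with antibodies and DMSO and 100% = antibodies without integrase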
IN-LEDGF confirm: confirmation of HIV-1 LEDGF/p75-dependent integration inhibitors | inhibition, % at 3.7 µM | TR-FRET LEDGF/p75-dependent HIV-1 integration, biochemical | shares compounds with LEDGF integ inh | 36% of 2,000 active | AID 1053136; in the data active = inhibition above about 14%
Starred values were filed as active, the others as inactive; . = no result given. Hits are enriched below; roughly 1.8% of the tested compounds scored in any of these assays.

SMILES	NSD2 inh	MBD2 DNA inh	UHRF1 binding	TDP2 inh	LEDGF integ inh	Casp6 inh	IN multimer act	TR-FRET interf	IN-LEDGF confirm
CCCn1nc([N+](=O)[O-])c(C(C#N)c2nc3ccccc3o2)c(Cl)c1=O (stereo not drawn)	33	-1	-9	11	3	.	.	.	.
O=C(C[C@H]1CC[C@H](NC(=O)Nc2ccc(C(F)(F)F)cc2)[C@H](CO)O1)NCc1ccccn1	.	.	.	.	.	6	.	.	.
CC(C)C(=O)Nc1ccc2c(c1)C(=O)N(C)[C@H]1CC[C@H](CC(=O)Nc3cccc(F)c3)O[C@@H]1CO2	.	.	.	.	.	2	.	.	.
O=c1c(Br)ccc(Br)cc1Br	.	4	-1	4	15*	26	2	-8	30*
Cc1cc(Nc2nc3ccccc3[nH]c2=O)n(-c2ccccc2)n1	.	1	3	-6	3	.	.	.	.
COc1ccc(NC(=O)CN2CCCC2c2cccs2)cc1S(=O)(=O)N1CCCCC1 (stereo not drawn)	1	0	2	-16	2	1	.	.	.
O=C(Nc1nc(-c2ccccc2)c(-c2ccccc2)o1)c1ccc(F)cc1	0	0	1	-2	26*	.	0	0	18*
CCOC(=O)CCCCC(=O)c1[nH]c(=O)[nH]c1CSc1nc(C)cc(C)n1	.	5	4	-14	26*	.	-1	4	19*
COc1cc(-c2ccc3c(=O)c4ccccc4sc3c2)cc(OC)c1OC	.	-4	-3	3	16*	0	9.3*	-32	-8
CCNc1ccc(Br)cc(C(=O)/C=C/c2ccc3c(c2)OCO3)c1=O	8	3	6	1	23*	.	1	-6	41*
CC1(C)Oc2cc(N)c([N+](=O)[O-])cc2O1	4	-9	23*	5	45*	.	0	-1	-6
O=C1/C(=C/c2ccccc2)SC(=S)N1C1CCS(=O)(=O)C1 (stereo not drawn)	.	-6	-2	8	1	3	.	.	.
O=C(O)c1cccc(Cl)n1	-1	-4	0	4	83*	3	2	-8	-4
Cc1ccc(/C=[N+](\[O-])c2ccc(N(C)C)cc2)c2nsnc12	8	-7	0	16	14*	.	10*	-38	11
O=C(Nc1ccc2c(c1)oc1ccc(S(=O)(=O)N3CCCC3)cc12)C1CC1	0	2	-6	14	24*	.	1	-3	-4
O=C1CSC(c2ccc(Cl)c(Cl)c2)N1c1nccs1 (stereo not drawn)	-3	-2	2	-9	18*	4	-2	11	-4
CC(=O)Nc1ccc(OCc2cn(CC(=O)c3ccc(O)cc3)nn2)cc1	.	9	17	6	15*	.	7	-34	8
Cc1cccc(-c2ccc(NC(=O)C3CCN(CC4CC4)CC3)cc2)c1	1	4	-2	4	0	-9	.	.	.
CC1=N/C(=C/c2ccco2)C(=O)O1	119*	4	10	14	13*	35	10*	-52	54*
CCOC(=O)C1=C(C)NC(=O)CC1c1cc2c(cc1[N+](=O)[O-])OCO2 (stereo not drawn)	-1	-3	1	-2	22*	11	1	-7	2
O=C(O)C1=C(C2CCCCC2)C(=O)c2ccccc21	0	2	-2	-1	2	0	.	.	.
O=C1CC(c2ccc(O)c(O)c2)Oc2cc(O)cc(O)c21 (stereo not drawn)	.	0	1	2	13*	14	3	-13	23*

From PubChem
